Converted amounts (≈) assume the structure as drawn. The source made the active and inactive calls. The rule behind the calls is not given here.
Key:
[1] = system: Col2; test: Cytotoxicity against human Col2 cells; type: functional; conditions: read-out: ED50 (the source's name)
[2] = system: ASK; test: Cytotoxicity against human ASK cells at 20 ug/mL; type: functional, cell-based
[3] = system: Lu1; test: Cytotoxicity against human Lu1 cells; type: functional; conditions: read-out: ED50 (the source's name)
[4] = Cytotoxicity against human BC1 cells; type: functional; conditions: read-out: ED50 (the source's name)
[5] = Cytotoxicity against human KBV1 cells in absence of vinblastine; type: functional; conditions: KB-V1, read-out: ED50 (the source's name)
How it was run: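 Multidrug-resistant oral epidermoid carcinoma KB-V1 cells were incubated with test compound alone, with no vinblastine added. Cytotoxicity is reported as ED50 in µg/mL.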

[6] = system: KB; test: Cytotoxicity against human KB cells; type: functional; conditions: read-out: ED50 (the source's name)
How it was run: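 Parental (drug-sensitive) KB oral epidermoid carcinoma cells were exposed to test compound without vinblastine. Cytotoxicity is reported as ED50 in µg/mL.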

[7] = Cytotoxicity against human KBV1 cells in presence of vinblastine; type: functional; conditions: KB-V1, read-out: ED50 (the source's name)
How it was run: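 Multidrug-resistant oral epidermoid carcinoma KB-V1 cells were incubated with test compound in the presence of vinblastine at 1.0 µg/mL. Cytotoxicity is reported as ED50 in µg/mL.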

[8] = system: LNCaP; test: Cytotoxicity against human LNCAP cells; type: functional; conditions: read-out: ED50 (the source's name)

SMILES | EC50 [1] [µg/mL] | Activity [2] | EC50 [3] [µg/mL] | EC50 [4] [µg/mL] | EC50 [5] [µg/mL] | EC50 [6] [µg/mL] | EC50 [7] [µg/mL] | EC50 [8] [µg/mL]
COc1cc(/C=C/C(=O)O[C@H]2C[C@H]3C[C@H](OC(=O)c4ccccc4)[C@@H](C2)N3C)cc(OC)c1OC | 5.1 (≈ 10.6 µM) | inactive | > 20 | 15.3 (≈ 31.8 µM) | 3.6 (≈ 7.48 µM) | 10.3 (≈ 21.4 µM) | 0.2 | 10 (≈ 20.8 µM)
COc1cc(/C=C/C(=O)O[C@@H]2C[C@@H]3[C@@H](OC(=O)c4cc(OC)c(OC)c(OC)c4)[C@@H](O)[C@H](C2)N3C)cc(OC)c1OC | 10.4 (≈ 17.7 µM) | inactive | 14.6 (≈ 24.8 µM) | 6.1 (≈ 10.4 µM) | 20 (≈ 34 µM) | 12.6 (≈ 21.4 µM) | 6.6 | 15 (≈ 25.5 µM)
COc1cc(/C=C/C(=O)O[C@@H]2C[C@@H]3[C@@H](OC(=O)c4ccccc4)[C@@H](OC(C)=O)[C@H](C2)N3C)cc(OC)c1OC | > 20 | inactive | > 20 | 14.6 (≈ 27.1 µM) | 13.2 (≈ 24.5 µM) | 14.8 (≈ 27.4 µM) | 1.1 | 14.9 (≈ 27.6 µM)
COc1cc(/C=C\C(=O)O[C@H]2C[C@H]3C[C@H](OC(=O)c4ccccc4)[C@@H](C2)N3C)cc(OC)c1OC |  |  | > 20 | > 20 | 3.5 (≈ 7.27 µM) | > 20 | 0.3 | 
CN1C2C[C@H](O)CC1[C@@H](OC(=O)c1ccccc1)C2 (some centres not stated) |  |  | > 20 | > 20 | > 20 | > 20 | > 20 | 
COc1cc(/C=C/C(=O)O[C@@H]2C[C@@H]3[C@@H](OC(=O)c4ccccc4)[C@@H](O)[C@H](C2)N3C)cc(OC)c1OC | > 20 | inactive | > 20 | > 20 | 2.6 (≈ 5.23 µM) | > 20 | 0.3 | 6.7 (≈ 13.5 µM)
